Source: ChEMBL document CHEMBL1158565, “Antagonism of 4-substituted 1,4-dihydropyridine-3,5-dicarboxylates toward voltage-dependent L-type Ca2+ channels Ca V 1.3 and Ca V 1.2” (Bioorg Med Chem, 2010)

Columns and labels:
[1] = biological target: Voltage-dependent L-type calcium channel subunit alpha-1D (Rattus norvegicus, UniProt P27732); experiment: Antagonist activity at rat Cav1.3 expressed in HEK293 cells assessed as inhibition of voltage pulse-induced calcium current by FLIPR calcium 4 assay; format: functional, cell-based
Procedure, shortened: (§1)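 HEK293 lines stably expressing Cavβ3 and Cavα2δ-1 plus Cav1.2 α1C (rabbit) or Cav1.3 α1D (rat) were selected with zeocin/hygromycin. Calcium signals were read by FLIPR with Calcium 4 dye. IC50 came from 11-point dose-response curves. Signal percentage error (SD/mean) was 6.4% for Cav1.2 and 4.1% for Cav1.3 cells.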

[2] = biological target: Voltage-dependent L-type calcium channel subunit alpha-1C (Oryctolagus cuniculus, UniProt P15381); experiment: Antagonist activity at rabbit Cav1.2 expressed in HEK293 cells assessed as inhibition of voltage pulse-induced calcium current by FLIPR calcium 4 assay; format: functional, cell-based; procedure, shortened: as §1
Sequence of Voltage-dependent L-type calcium channel subunit alpha-1C (P15381 whole entry): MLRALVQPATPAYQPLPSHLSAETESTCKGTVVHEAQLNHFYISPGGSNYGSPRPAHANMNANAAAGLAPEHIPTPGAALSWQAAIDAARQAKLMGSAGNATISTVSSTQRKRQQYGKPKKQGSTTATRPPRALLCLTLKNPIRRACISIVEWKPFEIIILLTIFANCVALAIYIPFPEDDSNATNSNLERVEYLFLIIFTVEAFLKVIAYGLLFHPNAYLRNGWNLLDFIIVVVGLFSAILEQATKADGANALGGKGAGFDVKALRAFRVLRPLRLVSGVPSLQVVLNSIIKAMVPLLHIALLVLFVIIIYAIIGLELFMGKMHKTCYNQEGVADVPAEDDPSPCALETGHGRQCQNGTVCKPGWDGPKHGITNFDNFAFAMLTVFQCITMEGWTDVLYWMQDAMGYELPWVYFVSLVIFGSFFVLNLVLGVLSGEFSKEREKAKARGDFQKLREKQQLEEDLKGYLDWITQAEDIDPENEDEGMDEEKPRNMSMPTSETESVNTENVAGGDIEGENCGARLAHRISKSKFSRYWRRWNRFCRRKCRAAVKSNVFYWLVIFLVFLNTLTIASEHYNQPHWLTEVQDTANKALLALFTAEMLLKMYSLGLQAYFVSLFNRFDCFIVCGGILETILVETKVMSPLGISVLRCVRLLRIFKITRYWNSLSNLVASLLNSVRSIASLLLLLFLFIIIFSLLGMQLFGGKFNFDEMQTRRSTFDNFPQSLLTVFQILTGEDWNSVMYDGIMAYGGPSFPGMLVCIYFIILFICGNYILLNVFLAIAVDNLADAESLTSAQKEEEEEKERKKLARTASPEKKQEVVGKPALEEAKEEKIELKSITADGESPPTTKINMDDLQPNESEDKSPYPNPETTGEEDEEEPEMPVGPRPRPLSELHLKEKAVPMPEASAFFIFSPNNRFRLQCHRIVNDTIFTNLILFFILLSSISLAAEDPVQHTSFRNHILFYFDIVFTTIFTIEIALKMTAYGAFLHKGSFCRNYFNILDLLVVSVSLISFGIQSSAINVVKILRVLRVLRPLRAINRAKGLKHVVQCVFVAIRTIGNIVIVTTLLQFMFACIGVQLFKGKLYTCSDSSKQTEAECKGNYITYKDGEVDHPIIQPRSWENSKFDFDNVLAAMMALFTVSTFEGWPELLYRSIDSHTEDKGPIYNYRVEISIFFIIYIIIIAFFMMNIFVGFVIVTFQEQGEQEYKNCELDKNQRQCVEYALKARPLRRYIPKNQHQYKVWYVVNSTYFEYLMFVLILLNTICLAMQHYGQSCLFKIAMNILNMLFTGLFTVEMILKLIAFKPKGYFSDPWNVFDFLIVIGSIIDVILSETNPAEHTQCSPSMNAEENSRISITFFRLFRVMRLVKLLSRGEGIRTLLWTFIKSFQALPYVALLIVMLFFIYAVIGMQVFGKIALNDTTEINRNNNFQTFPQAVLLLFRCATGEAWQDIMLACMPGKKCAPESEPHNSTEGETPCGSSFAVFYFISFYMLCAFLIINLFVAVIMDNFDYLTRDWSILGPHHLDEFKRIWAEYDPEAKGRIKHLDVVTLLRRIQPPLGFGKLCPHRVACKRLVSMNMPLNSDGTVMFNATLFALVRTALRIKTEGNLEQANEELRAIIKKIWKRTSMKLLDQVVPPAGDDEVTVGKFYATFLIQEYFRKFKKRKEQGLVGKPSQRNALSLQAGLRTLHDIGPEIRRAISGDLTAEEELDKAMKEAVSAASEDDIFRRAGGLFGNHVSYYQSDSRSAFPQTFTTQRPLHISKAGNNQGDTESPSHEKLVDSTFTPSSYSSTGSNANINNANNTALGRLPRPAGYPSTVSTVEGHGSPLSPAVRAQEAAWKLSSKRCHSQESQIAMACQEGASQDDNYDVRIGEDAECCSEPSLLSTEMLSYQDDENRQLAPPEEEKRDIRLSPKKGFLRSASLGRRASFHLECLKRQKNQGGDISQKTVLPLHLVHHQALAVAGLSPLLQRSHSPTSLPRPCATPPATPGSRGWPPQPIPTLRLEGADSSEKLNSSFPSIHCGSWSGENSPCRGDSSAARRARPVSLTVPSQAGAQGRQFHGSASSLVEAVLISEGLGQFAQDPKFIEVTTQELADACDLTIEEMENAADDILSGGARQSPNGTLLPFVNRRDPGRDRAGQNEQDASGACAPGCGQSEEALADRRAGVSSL

Sequence of Voltage-dependent L-type calcium channel subunit alpha-1D (P27732 whole entry): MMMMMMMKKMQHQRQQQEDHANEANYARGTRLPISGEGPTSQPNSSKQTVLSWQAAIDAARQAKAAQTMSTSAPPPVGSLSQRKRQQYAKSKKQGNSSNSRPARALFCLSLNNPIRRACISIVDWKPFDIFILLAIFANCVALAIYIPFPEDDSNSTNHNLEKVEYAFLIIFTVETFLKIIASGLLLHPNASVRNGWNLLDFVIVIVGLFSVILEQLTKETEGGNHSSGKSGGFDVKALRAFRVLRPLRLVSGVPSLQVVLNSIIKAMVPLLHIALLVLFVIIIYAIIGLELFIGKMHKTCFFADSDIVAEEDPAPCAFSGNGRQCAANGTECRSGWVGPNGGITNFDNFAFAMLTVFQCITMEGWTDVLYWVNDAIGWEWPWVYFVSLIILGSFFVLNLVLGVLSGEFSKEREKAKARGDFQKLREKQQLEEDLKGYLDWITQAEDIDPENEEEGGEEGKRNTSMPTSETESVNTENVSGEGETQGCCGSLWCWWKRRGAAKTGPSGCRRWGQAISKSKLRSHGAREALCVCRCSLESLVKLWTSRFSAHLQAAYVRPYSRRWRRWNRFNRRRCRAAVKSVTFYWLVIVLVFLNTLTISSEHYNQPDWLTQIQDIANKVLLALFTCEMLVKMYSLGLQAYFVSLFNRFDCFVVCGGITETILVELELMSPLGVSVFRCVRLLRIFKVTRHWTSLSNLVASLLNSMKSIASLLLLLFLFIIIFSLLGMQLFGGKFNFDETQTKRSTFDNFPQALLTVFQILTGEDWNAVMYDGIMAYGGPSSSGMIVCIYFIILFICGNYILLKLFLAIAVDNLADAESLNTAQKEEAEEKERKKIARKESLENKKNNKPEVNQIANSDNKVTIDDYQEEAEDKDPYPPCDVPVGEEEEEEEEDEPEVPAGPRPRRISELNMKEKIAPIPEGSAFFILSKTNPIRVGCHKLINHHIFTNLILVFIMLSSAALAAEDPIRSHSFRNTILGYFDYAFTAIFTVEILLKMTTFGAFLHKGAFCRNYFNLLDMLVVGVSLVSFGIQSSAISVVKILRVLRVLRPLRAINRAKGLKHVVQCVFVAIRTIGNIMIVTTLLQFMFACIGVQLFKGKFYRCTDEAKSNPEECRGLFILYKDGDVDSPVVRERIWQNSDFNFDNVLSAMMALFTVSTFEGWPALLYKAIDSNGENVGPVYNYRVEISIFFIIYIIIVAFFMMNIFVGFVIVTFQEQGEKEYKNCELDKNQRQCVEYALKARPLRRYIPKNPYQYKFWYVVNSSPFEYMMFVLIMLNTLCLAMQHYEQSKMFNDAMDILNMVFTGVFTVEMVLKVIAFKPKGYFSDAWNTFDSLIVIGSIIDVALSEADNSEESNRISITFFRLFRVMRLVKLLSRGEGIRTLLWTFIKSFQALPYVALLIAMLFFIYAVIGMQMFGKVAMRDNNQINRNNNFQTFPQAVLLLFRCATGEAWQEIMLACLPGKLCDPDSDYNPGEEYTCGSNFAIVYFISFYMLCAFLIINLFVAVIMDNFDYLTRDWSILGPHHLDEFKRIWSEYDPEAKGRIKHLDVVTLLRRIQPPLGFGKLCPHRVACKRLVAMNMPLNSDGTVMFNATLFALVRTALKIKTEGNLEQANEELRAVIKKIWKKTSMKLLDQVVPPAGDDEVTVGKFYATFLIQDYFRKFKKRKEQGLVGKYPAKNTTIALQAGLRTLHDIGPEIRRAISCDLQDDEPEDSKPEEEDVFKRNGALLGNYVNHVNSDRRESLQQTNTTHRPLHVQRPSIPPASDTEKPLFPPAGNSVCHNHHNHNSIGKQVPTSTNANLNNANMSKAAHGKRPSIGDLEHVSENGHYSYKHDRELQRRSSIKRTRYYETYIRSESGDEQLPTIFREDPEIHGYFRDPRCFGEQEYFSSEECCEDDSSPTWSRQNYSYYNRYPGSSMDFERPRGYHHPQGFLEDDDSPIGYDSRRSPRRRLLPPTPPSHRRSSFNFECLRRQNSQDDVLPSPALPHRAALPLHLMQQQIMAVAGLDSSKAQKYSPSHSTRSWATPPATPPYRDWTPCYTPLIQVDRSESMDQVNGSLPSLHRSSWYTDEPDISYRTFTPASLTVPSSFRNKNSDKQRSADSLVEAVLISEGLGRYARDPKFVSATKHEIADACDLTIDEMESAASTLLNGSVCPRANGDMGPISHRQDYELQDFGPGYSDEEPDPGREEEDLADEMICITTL

Compound | IC50 [1] | IC50 [2]
CCOC(=O)C1=C(C)NC(C)=C(C(=O)OCCC#N)[C@@H]1c1cccc([N+](=O)[O-])c1 | 137 nM | 50 nM
CCOC(=O)C1=C(C)NC(C)=C(C(=O)OCc2ccc([N+](=O)[O-])cc2)C1c1cccc([N+](=O)[O-])c1 (stereo not drawn) | 140 nM | 130 nM
CCOC(=O)C1=C(C)NC(C)=C(C(C)=O)C1c1ccc2ccccc2c1 (stereo not drawn) | 2320 nM | 2220 nM
COC(=O)C1=C(C)NC(C)=C(C(=O)OCCC#N)C1c1cccc([N+](=O)[O-])c1 (stereo not drawn) | 78 nM | 26 nM
COC(=O)C1=C(C)NC(C)=C(C(=O)OCCOCc2ccccc2)C1c1cccc([N+](=O)[O-])c1 (stereo not drawn) | 12 nM | 9 nM
COC(=O)C1=C(C)NC(C)=C(C(=O)OCc2cccc(F)c2)C1c1cccc([N+](=O)[O-])c1 (stereo not drawn) | 28 nM | 22 nM
C=CCOC(=O)C1=C(C)NC(C)=C(C(=O)OC)C1c1cccc([N+](=O)[O-])c1 (stereo not drawn) | 15 nM | 15 nM
COC(=O)C1=C(C)NC(C)=C(C(=O)OC2C=CCCC2)C1c1cccc([N+](=O)[O-])c1 (stereo not drawn) | 10 nM | 10 nM
C#CCCOC(=O)C1=C(C)NC(C)=C(C(=O)OC)C1c1cccc([N+](=O)[O-])c1 (stereo not drawn) | 35 nM | 31 nM
CCOC(=O)C1=C(C)NC(COC)=C(C(=O)OC)C1c1ccccc1[N+](=O)[O-] (stereo not drawn) | 790 nM | 1760 nM
COC(=O)C1=C(C)NC(C)=C(C(=O)OCc2ccc(-c3ccccc3)cc2)C1c1cccc([N+](=O)[O-])c1 (stereo not drawn) | 74 nM | 69 nM
COC(=O)C1=C(C)NC(C)=C(C(=O)OCCCOc2ccccc2)C1c1cccc([N+](=O)[O-])c1 (stereo not drawn) | 11 nM | 9 nM
COC(=O)C1=C(C)NC(C)=C(C(=O)OCc2ccc(OC)cc2)C1c1cccc([N+](=O)[O-])c1 (stereo not drawn) | 79 nM | 51 nM
CC1=C(C#N)C(c2cccc(F)c2F)C(C#N)=C(C)N1 | 1150 nM | 1610 nM
CCCC1=C(C(=O)OCC)C(c2cccc([N+](=O)[O-])c2)C(C(=O)OCC)=C(C)N1 (stereo not drawn) | 105 nM | 18 nM
COC(=O)C1=C(C)N=C(C)/C(=C(/O)OC)C1(C)c1ccccc1 (stereo not drawn) | 2310 nM | 1470 nM
CCOC(=O)C1=C(C)NC(C)=C(C(=O)OC=O)C1c1cccc([N+](=O)[O-])c1 (stereo not drawn) | 13900 nM | 33300 nM

Compound | IC50 [1] | IC50 [2]
COC(=O)C1=C(C)NC(C)=C(C(=O)OCc2ccc(F)c(F)c2)C1c1cccc([N+](=O)[O-])c1 (stereo not drawn) | 20 nM | 7 nM
CCOC(=O)C1=C(C)NC(C)=C(C(=O)OCC)C1c1ccc(F)cc1F | 58 nM | 20 nM
COC(=O)C1=C(C)NC(C)=C(C(=O)OCCC(c2ccccc2)c2ccccc2)C1c1cccc([N+](=O)[O-])c1 (stereo not drawn) | 270 nM | 100 nM
COC(=O)C1=C(C)NC(C)=C(C(=O)OCCNC(=O)C(F)(F)F)C1c1cccc([N+](=O)[O-])c1 (stereo not drawn) | 550 nM | 410 nM
COC(=O)C1=C(C)NC(C)=C(C(=O)OCCC(C)c2ccccc2)C1c1cccc([N+](=O)[O-])c1 (stereo not drawn) | 11 nM | 6 nM
CCOC(=O)C1=C(C)NC(CN2CCN(c3ccccc3)CC2)=C(C(=O)OCC)C1c1cccc([N+](=O)[O-])c1 (stereo not drawn) | 610 nM | 630 nM
COC(=O)C1=C(C)NC(C)=C(C(=O)OCc2cc([N+](=O)[O-])cc([N+](=O)[O-])c2)C1c1cccc([N+](=O)[O-])c1 (stereo not drawn) | 40 nM | 55 nM
CCOC(=O)C1=C(C)NC(/C=C/C#N)=C(C(=O)OCC)C1c1cccc([N+](=O)[O-])c1 (stereo not drawn) | 45 nM | 22 nM
COCC1=C(C(=O)OC)C(c2cccc([N+](=O)[O-])c2)C(C(=O)OC)=C(C)N1 (stereo not drawn) | 350 nM | 115 nM
CCOC(=O)C1=C(C)NC(C)=C(C(=O)OCCC#N)[C@H]1c1cccc([N+](=O)[O-])c1 | 211 nM | 51 nM
CCOC(=O)C1=C(C)NC(C=CC(=O)OC)=C(C(=O)OCC)C1c1cccc([N+](=O)[O-])c1 (mixture of isomers) | 213 nM | 313 nM
C=CCOC(=O)C1=C(C)NC(C)=C(C(=O)OCC)C1c1ccc2ccccc2c1 (stereo not drawn) | 2160 nM | 1310 nM
COC(=O)C1=C(C)NC(C)=C(C(=O)OC)C1c1ccccc1SC | 35 nM | 8 nM
COC(=O)C1=C(C)NC(C)=C(C(=O)OCCCCc2ccccc2)C1c1cccc([N+](=O)[O-])c1 (stereo not drawn) | 38 nM | 10 nM
COC(=O)C1=C(C)NC(C)=C(C(=O)OCCCl)C1c1cccc([N+](=O)[O-])c1 (stereo not drawn) | 22 nM | 26 nM
COC(=O)C1=C(C)NC(C)=C(C(=O)OCCc2ccc(Cl)cc2)C1c1cccc([N+](=O)[O-])c1 (stereo not drawn) | 39 nM | 8 nM
C=C(C)CCOC(=O)C1=C(C)NC(C)=C(C(=O)OC)C1c1cccc([N+](=O)[O-])c1 (stereo not drawn) | 47 nM | 23 nM
